Reference: PMC3967098 (Journal of medicinal chemistry, 2008)
Like-named read-outs stand apart in the source and are kept apart here.

How the values were obtained:
c-kit1 quadruplex = experiment: SPR equilibrium binding, c-kit1 quadruplex; set-up: species or system human; conditions: strong binding site; 25°C
Summary of the method: (§1)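 5′-Biotinylated quadruplex oligonucleotides were captured on a streptavidin chip to 350-400 RU, with a blank reference flow cell. Runs used 10mM HEPES, 100mM KCl, 3mM EDTA and P20 surfactant (pH 7.3) at 25°C. Ligand (1nM–10µM) was injected at 50µl/min for 5–10 min to steady state, then buffer for 10 min. The surface was regenerated with 10mM glycine pH 2.0, and KA came from nonlinear least-squares fitting.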

[1] = tested on: FRET-tagged duplex DNA sequence; experiment: FRET melting assay, duplex DNA; type: binding
c-myc quadruplex = experiment: SPR equilibrium binding, c-myc quadruplex; set-up: species or system human; conditions: for SPR Ligand KA for a single-site fit, c-myc: strong binding site, 25°C
Summary of the method: as §1

c-kit2 quadruplex = experiment: SPR equilibrium binding, c-kit2 quadruplex; set-up: species or system human; conditions: strong binding site; 25°C
Summary of the method: as §1

[2] = tested on: hTel quadruplex (human telomere); experiment: SPR equilibrium binding, hTel quadruplex; conditions: strong binding site; 25°C, HEPES 100mM KCl pH 7.3
Summary of the method: as §1

MCF7 cells [3] = experiment: Long-term; type: cell-based, human; conditions: 1 week MCF7
Summary of the method: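 MCF7 cells (1×10^5 seeded, supplemented DMEM, 37 °C, 5% CO2) were exposed for 1 week to two sub-cytotoxic ligand concentrations, re-dosed twice weekly, alongside a media-only control. Cells were counted by haemocytometer, and population doublings were calculated as n = (log Pn – log P0)/log2, where P0 is the seeding density. Values are reported ± sd.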

MCF7 cells [4] = experiment: Assessment of chromosomal end-end fusions; type: cell-based, human; conditions: 1 week, data not shown
DNA hairpin duplex = conditions: cited from earlier work
[5] = tested on: MCF7 breast adenocarcinoma cell line; conditions: read-out: SRB IC50, MCF7; cited from earlier work
[6] = tested on: A549 non-small cell lung carcinoma cell line; conditions: read-out: SRB IC50, A549; cited from earlier work
[7] = tested on: hTel quadruplex (human telomere); conditions: strong binding site; cited from earlier work

Compound: O=C(CN1CCCC1)Nc1ccc(NC(=O)c2cccc(NC(=O)Nc3cccc(C(=O)Nc4ccc(NC(=O)CN5CCCC5)cc4)c3)c2)cc1 [9a, 1,3-bis(3-(4-(2-(pyrrolidin-1-yl)acetamido)phenylcarbamoyl)phenyl)urea]
- SPR Ligand KA for a single-site fit, c-kit1 (c-kit1 quadruplex): 2.1e+06 M⁻¹
- FRET ΔTm at a 1μM ligand concentration, Duplex [1]: 0.0 ± 0.6 °C
- selectivity for the c-myc quadruplex (SPR) (c-myc quadruplex; relative to the other quadruplexes): ~3 fold
- SPR Ligand KA for a single-site fit, c-myc (c-myc quadruplex): 1.4e+07 M⁻¹
- SPR Ligand KA for a single-site fit, c-kit2 (c-kit2 quadruplex): 5.1e+06 M⁻¹
- SPR Ligand KA for a single-site fit, hTel [2]: 1.4e+06 M⁻¹
- PD (population doublings) (MCF7 cells [3]; 5.00 μM): 3.79 ± 0.12
- PD (population doublings) (MCF7 cells [3]; 10.00 μM): 3.00 ± 0.38

Compound: O=C(CCN1CCCC1)Nc1ccc(NC(=O)c2cccc(NC(=O)Nc3cccc(C(=O)Nc4ccc(NC(=O)CCN5CCCC5)cc4)c3)c2)cc1 [9b, 1,3-bis(3-(4-(3-(pyrrolidin-1-yl)propanamido)phenylcarbamoyl)phenyl)urea]
- SPR Ligand KA for a single-site fit, c-kit1 (c-kit1 quadruplex): 1.4e+06 M⁻¹
- SPR Ligand KA for a single-site fit, c-myc (c-myc quadruplex): 2.1e+06 M⁻¹
- chromosomal end-end fusions relative to an untreated control (MCF7 cells [4]): did not show significant changes
- SPR Ligand KA for a single-site fit, c-kit2 (c-kit2 quadruplex): 5e+06 M⁻¹
- SPR Ligand KA for a single-site fit, hTel [2]: 1.1e+06 M⁻¹
- PD (population doublings) (MCF7 cells [3]; 1.00 μM): 4.53 ± 0.07
- PD (population doublings) (MCF7 cells [3]; 1.75 μM): 4.50 ± 0.03
- PD (population doublings) (MCF7 cells [3]; 2.25 μM): 2.73 ± 0.20

Compound: O=C(CCCN1CCCC1)Nc1ccc(NC(=O)c2cccc(NC(=O)Nc3cccc(C(=O)Nc4ccc(NC(=O)CCCN5CCCC5)cc4)c3)c2)cc1 [9c, 1,3-bis(3-(4-(4-(pyrrolidin-1-yl)butanamido)phenylcarbamoyl)phenyl)urea]
- SPR Ligand KA for a single-site fit, c-kit1 (c-kit1 quadruplex): 400000 M⁻¹
- FRET ΔTm at a 1μM ligand concentration, Duplex [1]: 0.0 ± 0.6 °C
- SPR Ligand KA for a single-site fit, c-myc (c-myc quadruplex): 900000 M⁻¹
- SPR Ligand KA for a single-site fit, c-kit2 (c-kit2 quadruplex): 3.1e+06 M⁻¹
- SPR Ligand KA for a single-site fit, hTel [2]: 400000 M⁻¹
- PD (population doublings) (MCF7 cells [3]; 3.50 μM): 3.94 ± 0.24
- PD (population doublings) (MCF7 cells [3]; 7.00 μM): 3.35 ± 0.03

Compound: O=C(CCCN1CCCC1)Nc1cccc(NC(=O)c2cccc(NC(=O)Nc3cccc(C(=O)Nc4cccc(NC(=O)CCCN5CCCC5)c4)c3)c2)c1 [9f, 1,3-bis(3-(3-(4-(pyrrolidin-1-yl)butanamido)phenylcarbamoyl)phenyl)urea]
- FRET ΔTm at a 1μM ligand concentration, Duplex [1]: 0.0 ± 0.3 °C

Compound: O=C(CCN1CCCCC1)Nc1ccc(NC(=O)c2cccc(NC(=O)Nc3cccc(C(=O)Nc4ccc(NC(=O)CCN5CCCCC5)cc4)c3)c2)cc1 [9h, 1,3-bis(3-(4-(3-(piperidin-1-yl)propanamido)phenylcarbamoyl)phenyl)urea]
- PD (population doublings) (MCF7 cells [3]; 2.00 μM): 3.66 ± 0.00
- PD (population doublings) (MCF7 cells [3]; 3.50 μM): 3.46 ± 0.34

Compound: O=C(CCN1CCCC1)Nc1cccc(NC(=O)c2ccc(NC(=O)Nc3ccc(C(=O)Nc4cccc(NC(=O)CCN5CCCC5)c4)cc3)cc2)c1 [10e, 1,3-bis(4-(3-(3-(pyrrolidin-1-yl)propanamido)phenylcarbamoyl)phenyl)urea]
- PD (population doublings) (MCF7 cells [3]; 1.00 μM): 3.40 ± 0.26
- PD (population doublings) (MCF7 cells [3]; 2.00 μM): 1.81 ± 0.10

Compound: CN(C)c1ccc(Nc2c3ccc(NC(=O)CCN4CCCC4)cc3nc3cc(NC(=O)CCN4CCCC4)ccc23)cc1 [BRACO-19, 3,6-bis(3-pyrrolidin-1-ylpropionamido)-9-(4-dimethylaminophenylamino) acridine]
- SPR KA, Duplex (DNA hairpin duplex): 500000 M⁻¹
- IC50 [5]: 2500 nM
- IC50 [6]: 2400 nM
- SPR Ligand KA for a single-site fit, hTel [7]: 3.1e+07 M⁻¹
